Assay [1] can be described thus: Her2 expression decrease, cell viability multiplex – SKBR3 breast tumor cells, AlphaScreen, ATP viability, primary screen (AID 461;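 active = Her2 level under about 52% in both replicate screens, with viability over 70% of control, limit read from the data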;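 for Her2 level: lower value means less Her2 protein in the cells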;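 for viability: percent of carrier control wells set as 100% viability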). The settings on record: SKBR3 Her2 protein level, 18-24 h, measured here: SKBR3 viability, ATP luminescence, at 10 µM.
For assay [2], the target named is Receptor tyrosine-protein kinase erbB-2 (Homo sapiens) (UniProt P04626). Described as above. The settings on record: 18-24 h, at 10 µM, stronger effect = lower value.
Assay [3] in a line: reduced viability of SK-BR-3 breast cancer cells – cell-based, 24 h, human, pilot screen (AID 572).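 Note: compound exposure lasted between 18 and 24 h rather than exactly 24 h; 100% = carrier-treated control wells.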 Conditions: SK-BR-3 viability, CellTiter-Glo luminescence, at 10 µM, stronger effect = lower value. In general terms: Cellular ATP, detected with luciferase, serves as a proxy for viable cell number.
A short description of assay [4]: HUVEC growth inhibition – cell-based, human, primary screen (AID 575;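 active = viability at or below 30% in both replicate assays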;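 note: 100% = median of untreated cell wells with 0.1% DMSO on each plate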). The settings on record: HUVEC proliferation, CellTiter-Glo luminescence, 72 h; at 10 µM; stronger effect = lower value. The method in brief:
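Test system: primary human umbilical vein endothelial cells; medium: endothelial basal medium with 2% FBS plus growth supplements; dosing: 10 µM compound only; times: 72 h treatment at 37 °C; signal: CTG luminescence; read-out: % viability relative to median vehicle-well signal on each plate; control set: vehicle and MePR control wells; plate: 384-well, collagen-coated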

Assay [5] in a line: H69AR cell proliferation blockers – human, duplicate replicates, primary screen (AID 580;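 active = viability at or under a set limit in both replicates, limit being median viability minus 3 SD, cut at about 48% in these data, passing the limit was not always enough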;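 note: 100% = mean luminescence of untreated wells and 0% = no signal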). Conditions: H69AR lung tumor cells viability, ATP luminescence, 72 h; at 10 µM; stronger effect = lower value.
Assay [6] in a line: MRP1 drug-resistance reversers in H69AR cells – cell-based, doxorubicin co-treatment, pilot screen (AID 601;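 active = viability loss from added drug above about 55%, and viability with drug at most 40%, in both replicates, limit read from the data, passing the limit was not always enough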). The settings on record: CellTiter-Glo, 72 h, at 10 µM; for differential viability (reversal): stronger effect = higher value.
The nature of assay [7]: yeast transport mutant growth inhibition pilot in 384-well plates, post-Golgi transport modulator project (AID 636; in the data active = inhibition above about 31%). The settings on record: absorbance 615 nm, about 18 h, stronger effect = higher value.
A short description of assay [8]: growth suppression of yeast trafficking mutant, preliminary HTS, modulators of trafficking downstream of Golgi apparatus project, 1536-format plate, OD 615 nm (AID 637; in the data active = inhibition above about 30%). The settings on record: yeast transport mutant growth, absorbance 615 nm, 18 h; stronger effect = higher value.
Where [9] appears, read: H69AR cells + 2 uM doxorubicin, measured here: viability with 2 uM doxorubicin, stronger effect = lower value.
[10] abbreviates: H69AR cells, compound alone cytotoxicity.

Active and inactive are the calls of the source.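 Rule for the calls, unless noted: active = viability at or below 10% of carrier control in both of two separate runs; inconclusive = viability at or below 10% in only one of the two runs; inactive = the rest.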

Sequence of Receptor tyrosine-protein kinase erbB-2 (Homo sapiens) (P04626 whole entry, looked up): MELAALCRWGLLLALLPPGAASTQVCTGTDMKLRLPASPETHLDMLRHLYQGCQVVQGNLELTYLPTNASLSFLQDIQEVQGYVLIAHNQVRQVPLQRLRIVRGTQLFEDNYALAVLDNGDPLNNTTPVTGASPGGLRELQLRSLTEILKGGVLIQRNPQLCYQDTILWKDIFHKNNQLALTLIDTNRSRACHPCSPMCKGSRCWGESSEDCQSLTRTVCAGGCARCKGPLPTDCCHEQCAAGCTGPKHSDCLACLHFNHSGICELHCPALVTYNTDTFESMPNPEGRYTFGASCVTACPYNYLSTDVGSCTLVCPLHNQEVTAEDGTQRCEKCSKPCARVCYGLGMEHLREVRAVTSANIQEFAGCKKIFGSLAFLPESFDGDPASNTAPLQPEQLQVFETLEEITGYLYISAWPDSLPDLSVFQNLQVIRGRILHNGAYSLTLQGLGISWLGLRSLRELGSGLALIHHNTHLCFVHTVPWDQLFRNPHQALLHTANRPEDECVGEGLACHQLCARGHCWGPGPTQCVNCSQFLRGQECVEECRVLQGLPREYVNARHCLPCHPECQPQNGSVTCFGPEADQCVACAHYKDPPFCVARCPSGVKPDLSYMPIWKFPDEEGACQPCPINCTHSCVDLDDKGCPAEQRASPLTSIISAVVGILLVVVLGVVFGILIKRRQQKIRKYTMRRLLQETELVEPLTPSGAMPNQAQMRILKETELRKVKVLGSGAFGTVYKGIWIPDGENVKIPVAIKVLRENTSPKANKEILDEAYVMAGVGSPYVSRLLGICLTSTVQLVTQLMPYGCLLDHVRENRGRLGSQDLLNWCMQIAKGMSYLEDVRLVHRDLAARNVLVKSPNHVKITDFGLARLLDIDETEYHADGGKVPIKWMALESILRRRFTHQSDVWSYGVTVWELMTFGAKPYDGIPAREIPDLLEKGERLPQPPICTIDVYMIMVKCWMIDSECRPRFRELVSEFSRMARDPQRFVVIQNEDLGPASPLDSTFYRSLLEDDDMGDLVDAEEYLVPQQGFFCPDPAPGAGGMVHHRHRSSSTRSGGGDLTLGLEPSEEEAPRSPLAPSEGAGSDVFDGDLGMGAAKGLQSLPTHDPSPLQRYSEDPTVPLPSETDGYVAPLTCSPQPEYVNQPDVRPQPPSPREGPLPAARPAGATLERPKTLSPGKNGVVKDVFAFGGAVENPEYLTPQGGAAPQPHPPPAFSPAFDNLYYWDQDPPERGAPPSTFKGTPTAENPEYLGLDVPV

What is called viability is a read-out of living cells in per cent, often relative to untreated cells. What is called inhibition is the drop in the measured response relative to a control, in per cent. Turning to `COc1ccccc1OCCCCNCCO`, the viability was 95.5% in assay [1]; 95.5% (inactive) in assay [3]; 92% (inactive) in assay [4]; 101% (inactive) in assay [5]; 88.7% in assay [6] (setting [9]); 101% in assay [6] (setting [10]). Besides, in assay [2], the Her2 level is 116% (inactive). Further, the differential viability (reversal) in assay [6] (H69AR cells + 2 uM doxorubicin) is 12.6% (inactive). The inhibition in assay [7] was -1.56% (inactive); in assay [8] it was -7.83% (inactive).

On to `Cc1cccc(-c2cc3nc4c(c(N5CCC6(CC5)OCCO6)n3n2)CCCC4)c1`, for which the viability in assay [1] was 80.5%; in assay [3] it was 80.5% (inactive); in assay [4], 77.8% (inactive); in assay [5], 83.9% (inactive); in assay [6] (setting [9]), 93%; in assay [6] (setting [10]), 83.9%. In addition, the Her2 level in assay [2] was 100% (inactive). For the same compound, in assay [6] (H69AR cells + 2 uM doxorubicin), the differential viability (reversal) was -9.12% (inactive). Further, the inhibition in assay [7] was -2.13% (inactive); in assay [8], 9.37% (inactive).

For `Cc1cc(Oc2ccccc2)nc(-c2ccccc2)n1`, the viability in assay [1] is 100%; in assay [3] it was 100% (inactive); in assay [4], 92.7% (inactive); in assay [5], 99.1% (inactive); in assay [6] (setting [9]), 91.2%; in assay [6] (setting [10]), 99.1%. Moreover, the Her2 level in assay [2] is 112% (inactive). The differential viability (reversal) in assay [6] (H69AR cells + 2 uM doxorubicin) was 7.91% (inactive). Further, the inhibition in assay [7] was -1.17% (inactive); in assay [8] it was -5.25% (inactive).

On to `COC(=O)Nc1ccc(S(=O)(=O)N(C)CC(F)(F)C(F)F)cc1`, for which the viability in assay [1] was 107%; in assay [3], 107% (inactive); in assay [4] it was 107% (inactive); in assay [5], 93.1% (inactive); in assay [6] (setting [9]), 94.2%; in assay [6] (setting [10]), 93.1%. Further, in assay [2], the Her2 level was 102% (inactive). The differential viability (reversal) in assay [6] (H69AR cells + 2 uM doxorubicin) was -1.14% (inactive). Also, the inhibition was -6.05% (inactive) in assay [7] and 1.8% (inactive) in assay [8].

As for `COc1cc2c(=O)n(Cc3ccccc3)c(=O)n(CC(=O)NCc3ccco3)c2cc1OC`, the viability is 126% in assay [1]; 126% (inactive) in assay [3]; 95.4% (inactive) in assay [4]; 86.2% (inactive) in assay [5]; 87% in assay [6] (setting [9]); 86.2% in assay [6] (setting [10]). Moreover, in assay [2], the Her2 level was 83% (inactive). The differential viability (reversal) in assay [6] (H69AR cells + 2 uM doxorubicin) is -0.76% (inactive). Besides, the inhibition in assay [7] is -8% (inactive); in assay [8] it was -3.65% (inactive).

For the compound `O=C(CSc1nnnn1C1CCCC1)Nc1cccc(NC(=O)c2ccco2)c1`, the viability in assay [1] was 91.5%; in assay [3], 91.5% (inactive); in assay [4], 96.7% (inactive); in assay [5], 110% (inactive); in assay [6] (setting [9]) it was 97%; in assay [6] (setting [10]), 110%. In addition, the Her2 level in assay [2] was 98.5% (inactive). The differential viability (reversal) in assay [6] (H69AR cells + 2 uM doxorubicin) is 13.4% (inactive). For the same compound, the figures for the inhibition in assay [7] and in assay [8] were -0.39% (inactive) and -2.17% (inactive), respectively.

On to `Cc1cccc(C)c1NC(=O)CS(=O)CC(=O)NC1CCCc2ccccc21` (stereo not given), for which the viability is 96.5% in assay [1]; 96.5% (inactive) in assay [3]; 103% (inactive) in assay [4]; 88.7% (inactive) in assay [5]; 92.3% in assay [6] (setting [9]); 88.7% in assay [6] (setting [10]). The Her2 level in assay [2] was 82.5% (inactive). In assay [6] (H69AR cells + 2 uM doxorubicin), the differential viability (reversal) was -3.62% (inactive). Besides, the inhibition was -6.8% (inactive) in assay [7] and -4.59% (inactive) in assay [8].

Regarding `Cc1ccc(-c2noc(-c3ccccc3C(=O)NCC3CCCO3)n2)cc1` (stereo not given), the viability in assay [1] is 91%; in assay [3], 91% (inactive); in assay [4], 100% (inactive); in assay [5], 100% (inactive); in assay [6] (setting [9]) it was 94.4%; in assay [6] (setting [10]), 100%. The Her2 level in assay [2] was 107% (inactive). In addition, the differential viability (reversal) in assay [6] (H69AR cells + 2 uM doxorubicin) is 5.99% (inactive). Further, the inhibition is -0.13% (inactive) in assay [7] and -3.97% (inactive) in assay [8].

For the compound `O=C(O)CC1CCCC(c2ccccc2)C1=O` (stereo not given), the viability in assay [1] is 97%; in assay [3], 97% (inactive); in assay [4], 108% (inactive); in assay [5], 99.6% (inactive); in assay [6] (setting [9]), 93%; in assay [6] (setting [10]) it was 99.6%. For the same compound, in assay [2], the Her2 level is 110% (inactive). For the same compound, in assay [6] (H69AR cells + 2 uM doxorubicin), the differential viability (reversal) was 6.58% (inactive). The inhibition in assay [7] is -6.4% (inactive); in assay [8] it was -9.35% (inactive).

Consider `COc1ccc(CNc2nc3nc(C)cc(C)n3n2)cc1OC`, for which the viability in assay [1] is 104%; in assay [3] it was 104% (inactive); in assay [4], 111% (inactive); in assay [5], 108% (inactive); in assay [6] (setting [9]), 103%; in assay [6] (setting [10]), 108%. Further, in assay [2], the Her2 level was 94.5% (inactive). Besides, the differential viability (reversal) in assay [6] (H69AR cells + 2 uM doxorubicin) is 5.1% (inactive). Moreover, the inhibition in assay [7] is -1.71% (inactive); in assay [8] it was 7.21% (inactive).

For the compound `CC1CCN(C(=O)Cn2c(=O)oc3ccccc32)CC1`, the viability in assay [1] is 86.5%; in assay [3], 86.5% (inactive); in assay [4], 95.1% (inactive); in assay [5] it was 90.7% (inactive); in assay [6] (setting [9]) it was 84.5%; in assay [6] (setting [10]), 90.7%. For the same compound, the Her2 level in assay [2] was 108% (inactive). The differential viability (reversal) in assay [6] (H69AR cells + 2 uM doxorubicin) was 6.24% (inactive). In addition, the inhibition in assay [7] is 0.53% (inactive); in assay [8], -6.55% (inactive).

For `Cc1ccc(NC(=O)C2CCCN(S(=O)(=O)c3cnc[nH]3)C2)cc1F` (stereo not given), the viability in assay [1] is 104%; in assay [3], 104% (inactive); in assay [4] it was 111% (inactive); in assay [5], 95.1% (inactive); in assay [6] (setting [9]), 95.3%; in assay [6] (setting [10]) it was 95.1%. Moreover, in assay [2], the Her2 level is 94% (inactive). Also, the differential viability (reversal) in assay [6] (H69AR cells + 2 uM doxorubicin) is -0.16% (inactive). Also, the inhibition was -3.73% (inactive) in assay [7] and -3.11% (inactive) in assay [8].

Regarding `Cc1ccc(S(=O)(=O)N2C(=O)CCC2C(=O)Nc2ccc3c(c2)OCCO3)cc1` (stereo not given), the viability in assay [1] was 109%; in assay [3], 109% (inactive); in assay [4] it was 93.6% (inactive); in assay [5], 89.7% (inactive); in assay [6] (setting [9]) it was 93.8%; in assay [6] (setting [10]), 89.7%. In addition, the Her2 level in assay [2] is 96.5% (inactive). Also, in assay [6] (H69AR cells + 2 uM doxorubicin), the differential viability (reversal) was -4.12% (inactive). Besides, the inhibition in assay [7] was -1.69% (inactive); in assay [8], -1.67% (inactive).

In the case of `N#Cc1nc(COc2ccc(Br)cc2)oc1N1CCCC1`, the viability in assay [1] was 99%; in assay [3], 99% (inactive); in assay [4], 89.4% (inactive); in assay [5], 87.5% (inactive); in assay [6] (setting [9]), 86.7%; in assay [6] (setting [10]) it was 87.5%. In addition, the Her2 level in assay [2] is 90% (inactive). In addition, the differential viability (reversal) in assay [6] (H69AR cells + 2 uM doxorubicin) is 0.745% (inactive). Moreover, the inhibition in assay [7] was -7.07% (inactive); in assay [8], 0.66% (inactive).

The values above are taken from PubChem BioAssay.
